Data from ChEMBL document CHEMBL5120805, “Autoxidation of a C2-Olefinated Dihydroartemisinic Acid Analogue to Form an Aromatic Ring: Application to Serrulatene Biosynthesis” (2022).
Converted amounts (≈) assume the structure as drawn.

Key:
Type in all cases: functional
Cryptococcus neoformans = assay: Antimicrobial activity against Cryptococcus neoformans H99 assessed as reduction in […] growth and measured for 48 hrs by resazurin dye based broth microdilution method
Outline: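 Cells from overnight growth diluted to ~1 × 10^5 CFU/mL in sabouraud dextrose broth. Compounds from 10 mg/mL DMSO stocks tested at 0.048–100 μg/mL. Plates incubated standing at 37 °C for 48 h, then resazurin added for a further 24 h. MIC taken from colour change.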

Pseudomonas aeruginosa = assay: Antimicrobial activity against Pseudomonas aeruginosa PA14 assessed as reduction in bacterial growth and measured for 24 hrs by resazurin dye based broth microdilution method
Outline: (§1)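 Overnight cultures diluted to ~1 × 10^5 CFU/mL and exposed to compounds (DMSO stocks at 10 mg/mL) over 0.048–100 μg/mL final. Incubated standing in lysogeny broth at 37 °C for 24 h. Resazurin then added, 1 h further incubation, and MIC read from colour change.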

Staphylococcus aureus = assay: Antimicrobial activity against Staphylococcus aureus JE2 ssessed as reduction in bacterial growth and measured for 24 hrs by resazurin dye based broth microdilution method; outline: as §1

Molecule: CC(=O)OCCC[C@H](C)[C@@H]1CC[C@@H](C)[C@@H]2CCC(C)=C[C@@H]21
- MIC (Cryptococcus neoformans): 12.5 µg/mL (≈ 42.7 µM)
- MIC (Pseudomonas aeruginosa): > 100 µg/mL
- MIC (Staphylococcus aureus): > 100 µg/mL

Molecule: CC1=C[C@H]2[C@@H](CC1)[C@H](C)CC[C@H]2[C@@H](C)C(=O)O
- MIC (Cryptococcus neoformans): 25 µg/mL (≈ 106 µM)
- MIC (Pseudomonas aeruginosa): > 100 µg/mL
- MIC (Staphylococcus aureus): 100 µg/mL (≈ 423 µM)

Molecule: CC1=C[C@H]2[C@@H](CC1)[C@H](C)CC[C@H]2[C@@H](C)CCCO
- MIC (Cryptococcus neoformans): > 100 µg/mL
- MIC (Pseudomonas aeruginosa): > 100 µg/mL
- MIC (Staphylococcus aureus): 12.5 µg/mL (≈ 49.9 µM)

Molecule: CC1=C[C@H]2[C@@H](C=C1)[C@H](C)CC[C@H]2[C@@H](C)C=O
- MIC (Cryptococcus neoformans): > 100 µg/mL
- MIC (Pseudomonas aeruginosa): > 100 µg/mL
- MIC (Staphylococcus aureus): > 100 µg/mL

Molecule: CC(C)=CCC[C@H](C)[C@@H]1CC[C@@H](C)c2ccc(C)cc21
- MIC (Cryptococcus neoformans): > 100 µg/mL
- MIC (Pseudomonas aeruginosa): > 100 µg/mL
- MIC (Staphylococcus aureus): > 100 µg/mL

Molecule: Cc1ccc2c(c1)[C@H]([C@@H](C)C(=O)O)CC[C@H]2C
- MIC (Cryptococcus neoformans): 100 µg/mL (≈ 430 µM)
- MIC (Pseudomonas aeruginosa): > 100 µg/mL
- MIC (Staphylococcus aureus): > 100 µg/mL

Molecule: CC1=C[C@H]2[C@@H](C=C1)[C@H](C)CC[C@H]2[C@@H](C)C(=O)O
- MIC (Cryptococcus neoformans): 100 µg/mL (≈ 427 µM)
- MIC (Pseudomonas aeruginosa): > 100 µg/mL
- MIC (Staphylococcus aureus): > 100 µg/mL

Molecule: CC1C[C@@H]2OO[C@H]1[C@@H]1[C@H]([C@@H](C)C(=O)O)CC[C@@H](C)[C@@H]12 (stereo partly specified)
- MIC (Cryptococcus neoformans): > 100 µg/mL
- MIC (Pseudomonas aeruginosa): > 100 µg/mL
- MIC (Staphylococcus aureus): > 100 µg/mL

Molecule: O=C(O)c1cn(C2CC2)c2cc(N3CCNCC3)c(F)cc2c1=O [CIPROFLOXACIN]
- MIC (Pseudomonas aeruginosa): < 0.04 µg/mL
- MIC (Staphylococcus aureus): 12.5 µg/mL (≈ 37.7 µM)

Molecule: C#COC(=O)[C@H](C)[C@@H]1CC[C@@H](C)[C@@H]2CCC(C)=C[C@@H]21
- MIC (Cryptococcus neoformans): > 100 µg/mL
- MIC (Pseudomonas aeruginosa): > 100 µg/mL
- MIC (Staphylococcus aureus): > 100 µg/mL

Molecule: Cc1ccc2c(c1)[C@H]([C@@H](C)C=O)CC[C@H]2C
- MIC (Cryptococcus neoformans): 100 µg/mL (≈ 462 µM)
- MIC (Pseudomonas aeruginosa): > 100 µg/mL
- MIC (Staphylococcus aureus): > 100 µg/mL

Molecule: COC=C[C@H](C)[C@@H]1CC[C@@H](C)[C@@H]2CCC(C)=C[C@@H]21 (mixture of isomers)
- MIC (Cryptococcus neoformans): 50 µg/mL
- MIC (Pseudomonas aeruginosa): > 100 µg/mL
- MIC (Staphylococcus aureus): 12.5 µg/mL

Molecule: GENTAMICIN
- MIC (Cryptococcus neoformans): 6.25 µg/mL
- MIC (Pseudomonas aeruginosa): 0.39 µg/mL
- MIC (Staphylococcus aureus): 6.25 µg/mL

Molecule: CC1=C[C@H]2[C@@H](C=C1)[C@H](C)CC[C@H]2[C@@H](C)CCCO
- MIC (Cryptococcus neoformans): > 100 µg/mL
- MIC (Pseudomonas aeruginosa): > 100 µg/mL
- MIC (Staphylococcus aureus): 50 µg/mL (≈ 201 µM)

Molecule: CC1=C[C@H]2[C@@H](CC1)[C@@H]([C@H](C)C(=O)OCc1cn(CCOCCOCCOCNS(=O)(=O)c3ccc(C4=c5cc6c7c(c5Oc5c4cc4c8c5CCCN8CCC4)CCC[N+]=7CCC6)c(S(=O)(=O)[O-])c3)nn1)CC[C@@H]2C
- MIC (Cryptococcus neoformans): > 50 µg/mL
- MIC (Pseudomonas aeruginosa): > 50 µg/mL
- MIC (Staphylococcus aureus): > 50 µg/mL

Molecule: Cc1ccc2c(c1)C([C@@H](C)CO)=CC[C@H]2C
- MIC (Cryptococcus neoformans): 50 µg/mL (≈ 231 µM)
- MIC (Pseudomonas aeruginosa): > 100 µg/mL
- MIC (Staphylococcus aureus): 100 µg/mL (≈ 462 µM)

Molecule: C[C@@H]1[C@H](O)[C@@H](C)/C=C/C=C/C=C/C=C/C=C/C=C/C=C/[C@H](O[C@@H]2O[C@H](C)[C@@H](O)[C@H](N)[C@@H]2O)C[C@@H]2O[C@](O)(C[C@@H](O)C[C@@H](O)[C@H](O)CC[C@@H](O)C[C@@H](O)CC(=O)O[C@H]1C)C[C@H](O)[C@H]2C(=O)O [AMPHOTERICIN B]
- MIC (Cryptococcus neoformans): < 0.048 µg/mL

Molecule: CC(=O)OCCC[C@H](C)[C@@H]1CC[C@@H](C)[C@@H]2C[C@@H](O)C(C)=C[C@@H]21
- MIC (Cryptococcus neoformans): 25 µg/mL (≈ 81 µM)
- MIC (Pseudomonas aeruginosa): > 100 µg/mL
- MIC (Staphylococcus aureus): > 100 µg/mL

Molecule: CC1=C[C@H]2[C@@H](C=C1)[C@H](C)CC[C@H]2[C@@H](C)CO
- MIC (Cryptococcus neoformans): 25 µg/mL (≈ 113 µM)
- MIC (Pseudomonas aeruginosa): > 100 µg/mL
- MIC (Staphylococcus aureus): 50 µg/mL (≈ 227 µM)

Molecule: C[C@@H]1CC[C@H]2[C@@H](C)C(=O)O[C@@H]3O[C@@]4(C)CC[C@@H]1[C@]32OO4 [ARTEMISININ]
- MIC (Cryptococcus neoformans): 100 µg/mL (≈ 354 µM)
- MIC (Pseudomonas aeruginosa): > 100 µg/mL
- MIC (Staphylococcus aureus): > 100 µg/mL

Molecule: CC1=CC2=C([C@@H](C)C(=O)O)CC[C@@H](C)[C@@H]2CC1
- MIC (Cryptococcus neoformans): > 100 µg/mL
- MIC (Pseudomonas aeruginosa): > 100 µg/mL
- MIC (Staphylococcus aureus): > 100 µg/mL

Molecule: CO[C@@H]1[C@@H](OC(N)=O)[C@@H](O)[C@H](Oc2ccc3c(O)c(NC(=O)c4ccc(O)c(CC=C(C)C)c4)c(=O)oc3c2C)OC1(C)C [NOVOBIOCIN]
- MIC (Staphylococcus aureus): < 0.19 µg/mL

Molecule: COC=CC[C@H](C)[C@@H]1CC[C@@H](C)[C@@H]2CCC(C)=C[C@@H]21 (mixture of isomers)
- MIC (Cryptococcus neoformans): > 100 µg/mL
- MIC (Pseudomonas aeruginosa): > 100 µg/mL
- MIC (Staphylococcus aureus): > 100 µg/mL

Molecule: Cc1ccc2c(c1)[C@H]([C@@H](C)CO)CC[C@H]2C
- MIC (Cryptococcus neoformans): ≥ 100 µg/mL
- MIC (Pseudomonas aeruginosa): > 100 µg/mL
- MIC (Staphylococcus aureus): > 100 µg/mL

Molecule: CC(C)=CC=C[C@H](C)[C@@H]1CC[C@@H](C)c2ccc(C)cc21
- MIC (Cryptococcus neoformans): > 100 µg/mL
- MIC (Pseudomonas aeruginosa): > 100 µg/mL
- MIC (Staphylococcus aureus): > 100 µg/mL

Molecule: CC1=C[C@H]2[C@@H](CC1)[C@H](C)CC[C@H]2[C@@H](C)C=O
- MIC (Cryptococcus neoformans): 12.5 µg/mL (≈ 56.7 µM)
- MIC (Pseudomonas aeruginosa): > 100 µg/mL
- MIC (Staphylococcus aureus): > 100 µg/mL

Molecule: CC1=C[C@H]2[C@@H](CC1)[C@H](C)CC[C@H]2[C@@H](C)CCC=O
- MIC (Cryptococcus neoformans): > 100 µg/mL
- MIC (Pseudomonas aeruginosa): > 100 µg/mL
- MIC (Staphylococcus aureus): > 100 µg/mL
